The source made the active and inactive calls.
Columns and labels:
[1] = target: T1, Metabotropic glutamate receptor 5 (Homo sapiens, UniProt P41594); experiment: Activity at human recombinant mGluR5 expressed in L(tk-) cells assessed as inhibition of quisqualate-induced phosphoinositol accumulation; format: functional, cell-based
[2] = target: Metabotropic glutamate receptor 1 (Homo sapiens) (UniProt Q13255); experiment: Activity at human recombinant mGluR1 expressed in L(tk-) cells assessed as inhibition of quisqualate-induced phosphoinositol accumulation at 10 uM; format: functional, cell-based
Sequence of Metabotropic glutamate receptor 1 (Homo sapiens) (Q13255 19-1194 limits assumed): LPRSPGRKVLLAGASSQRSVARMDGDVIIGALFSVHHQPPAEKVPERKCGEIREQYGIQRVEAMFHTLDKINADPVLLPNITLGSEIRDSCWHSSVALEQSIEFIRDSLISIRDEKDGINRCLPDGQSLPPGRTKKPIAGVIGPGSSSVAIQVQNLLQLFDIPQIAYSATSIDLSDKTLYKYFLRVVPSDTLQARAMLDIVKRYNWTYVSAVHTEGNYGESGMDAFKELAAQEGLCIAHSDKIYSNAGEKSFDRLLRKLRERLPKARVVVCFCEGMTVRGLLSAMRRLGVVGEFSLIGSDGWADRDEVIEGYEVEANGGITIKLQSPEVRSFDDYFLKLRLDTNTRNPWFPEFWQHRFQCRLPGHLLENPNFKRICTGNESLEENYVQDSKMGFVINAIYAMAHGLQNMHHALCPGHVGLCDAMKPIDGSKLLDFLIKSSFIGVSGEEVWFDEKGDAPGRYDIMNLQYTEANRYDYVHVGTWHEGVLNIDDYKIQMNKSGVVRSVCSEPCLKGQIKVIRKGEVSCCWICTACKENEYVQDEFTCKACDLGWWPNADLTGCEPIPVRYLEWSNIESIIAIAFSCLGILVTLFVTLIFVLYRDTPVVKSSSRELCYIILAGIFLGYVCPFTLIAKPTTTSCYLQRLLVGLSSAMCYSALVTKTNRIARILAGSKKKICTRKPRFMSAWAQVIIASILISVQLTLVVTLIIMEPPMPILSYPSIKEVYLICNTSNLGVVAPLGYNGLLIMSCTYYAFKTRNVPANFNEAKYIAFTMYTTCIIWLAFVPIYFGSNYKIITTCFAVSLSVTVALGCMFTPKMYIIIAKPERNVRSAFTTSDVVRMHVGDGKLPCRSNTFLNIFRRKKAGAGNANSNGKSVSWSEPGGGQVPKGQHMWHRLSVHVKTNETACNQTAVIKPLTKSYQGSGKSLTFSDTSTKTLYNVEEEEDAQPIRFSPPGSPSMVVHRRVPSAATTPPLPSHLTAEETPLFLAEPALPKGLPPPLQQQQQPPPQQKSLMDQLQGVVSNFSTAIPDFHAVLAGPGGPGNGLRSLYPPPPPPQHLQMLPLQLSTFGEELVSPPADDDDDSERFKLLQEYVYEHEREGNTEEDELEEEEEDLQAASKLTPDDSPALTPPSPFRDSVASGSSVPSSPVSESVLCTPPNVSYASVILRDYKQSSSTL
Method in brief: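 Inhibition of quisqualate (40 µM)-stimulated PI accumulation in hmGluR1-expressing cells cultured in glutamate-free DMEM (2 mM L-glutamine, proline, 10% dialyzed FCS, geneticin). Percent control ± SD, n = 3 independent determinations, each in triplicate.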

[3] = target: T1, Metabotropic glutamate receptor 5; experiment: Displacement of [3H]M-MPEP from human mGluR5 receptor expressed in L (tk-) cells; format: cell-based
Method in brief: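 Membranes from L(tk-) cells expressing recombinant human mGluR5, incubated with 2 nM [3H]-M-MPEP over a range of competitor concentrations. Non-specific binding was taken with 1 µM unlabeled M-MPEP. Readout is percent specific binding.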

[4] = target: T1, Metabotropic glutamate receptor 5; experiment: Displacement of [3H]ABP688 from human mGluR5 receptor expressed in L (tk-) cells; format: cell-based
[5] = target: Metabotropic glutamate receptor 1 (Homo sapiens) (UniProt Q13255); experiment: Activity at human recombinant mGluR1 expressed in L(tk-) cells assessed as basal phosphoinositol level
[6] = target: T1, Metabotropic glutamate receptor 5; experiment: Activity at human recombinant mGluR5 expressed in L(tk-) cells assessed as inhibition of glutamate-induced calcium release; format: functional, cell-based
[7] = target: T2, Metabotropic glutamate receptor 5 (Rattus norvegicus, UniProt P31424); experiment: Displacement of [3H]ABP688 from mGluR5 in rat brain membrane; format: cell membranes
T2 sequence (P31424 whole entry): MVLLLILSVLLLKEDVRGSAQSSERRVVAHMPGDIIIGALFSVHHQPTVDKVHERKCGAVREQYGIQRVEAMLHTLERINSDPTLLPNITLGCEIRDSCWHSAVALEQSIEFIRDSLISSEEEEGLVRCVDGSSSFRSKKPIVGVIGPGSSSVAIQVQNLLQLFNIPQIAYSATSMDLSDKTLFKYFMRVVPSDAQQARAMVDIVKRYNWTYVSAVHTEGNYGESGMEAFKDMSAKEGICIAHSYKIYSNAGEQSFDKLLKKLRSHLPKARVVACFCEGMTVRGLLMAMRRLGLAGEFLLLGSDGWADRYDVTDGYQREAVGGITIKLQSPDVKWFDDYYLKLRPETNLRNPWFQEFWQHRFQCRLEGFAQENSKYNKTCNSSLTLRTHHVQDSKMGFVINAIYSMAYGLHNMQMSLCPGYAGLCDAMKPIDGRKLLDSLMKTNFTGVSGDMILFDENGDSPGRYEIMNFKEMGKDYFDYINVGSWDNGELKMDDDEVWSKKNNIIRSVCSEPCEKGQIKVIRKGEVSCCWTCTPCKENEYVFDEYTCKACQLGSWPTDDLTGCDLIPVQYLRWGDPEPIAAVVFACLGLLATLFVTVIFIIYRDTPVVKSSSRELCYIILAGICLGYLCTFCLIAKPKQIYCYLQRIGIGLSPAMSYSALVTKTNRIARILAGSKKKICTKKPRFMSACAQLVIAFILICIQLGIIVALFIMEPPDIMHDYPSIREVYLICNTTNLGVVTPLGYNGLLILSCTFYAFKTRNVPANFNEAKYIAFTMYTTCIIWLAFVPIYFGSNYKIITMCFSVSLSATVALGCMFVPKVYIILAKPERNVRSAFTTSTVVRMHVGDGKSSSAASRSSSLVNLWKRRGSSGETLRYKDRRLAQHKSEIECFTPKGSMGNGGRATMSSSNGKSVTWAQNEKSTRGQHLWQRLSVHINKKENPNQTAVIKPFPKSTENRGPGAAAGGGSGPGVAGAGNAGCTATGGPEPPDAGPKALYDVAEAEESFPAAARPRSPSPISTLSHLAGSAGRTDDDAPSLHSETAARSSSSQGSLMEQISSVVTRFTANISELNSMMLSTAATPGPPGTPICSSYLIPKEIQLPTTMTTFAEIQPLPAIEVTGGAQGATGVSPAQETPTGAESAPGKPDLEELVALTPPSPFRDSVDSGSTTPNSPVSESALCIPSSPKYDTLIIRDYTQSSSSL

Rattus norvegicus = experiment: Drug uptake in Wistar rat at 4 ug/kg, iv; format: ADME, organism-based; conditions: in vivo, 0.004 mg/kg
Method in brief: (§1)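 Male Wistar rats (220–250 g) given 4 µg/kg [3H]ABP688 in EtOH/5% glucose (1:99), 1 mL/kg, into the exposed femoral vein under light isoflurane. n = 3 per time point; plasma and tissues collected, total radioactivity by scintillation, parent by LC-radiodetection with unlabeled internal standard. Bi-exponential compartmental PK analysis.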

[8] = Ratio of drug levels in brain to plasma in Wistar rat at 4 ug/kg, iv; format: ADME, organism-based; conditions: brain and plasma, 0.004 mg/kg
Method in brief: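 Male Wistar rats (220–250 g) given 4 µg/kg [³H]ABP688 iv into the surgically exposed femoral vein under slight isoflurane anaesthesia, in EtOH/glucose 5% (1:99 v/v) at 1 mL/kg. Groups of n = 3 per sampling time over about 2.5 h. Plasma and brain were taken. Total radioactivity was read by liquid scintillation, and parent compound by LC-RID with unlabelled internal standard. Values are means ± SD.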

[9] = Metabolic stability assessed as intrinsic clearance in Sprague-Dawley rat liver microsomes; format: ADME, Microsome
Method in brief: (§2)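 Pooled liver microsomes (male Sprague-Dawley rat; mixed-gender Caucasian human), 0.2 mg protein/mL, incubated with [3H]ABP688 (0.92 µmol/L) for 40 min at 37 °C in 0.1 M sodium phosphate pH 7.4 containing 4 mM UDPGA, 1 mM β-NADPH and 5 mM MgCl2. Parent depletion tracked by on-line radio-HPLC; intrinsic clearance from parent kinetics.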

[10] = Metabolic stability assessed as intrinsic clearance in human liver microsomes; format: ADME, Microsome; method in brief: as §2
Brain [11] = experiment: Drug uptake in Wistar rat brain at 4 µg/kg, iv; conditions: in vivo
Plasma [12] = experiment: Drug distribution in human plasma; format: ADME, cell-free
Method in brief: (§3)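 Fresh heparinized rat or human blood spiked with [3H]ABP688 (5–500,000 pg/mL) at 37 °C. Plasma separated by centrifugation (1500g, 10 min, 37 °C), total radioactivity counted in plasma and blood, hematocrit measured (n = 3). Plasma fraction fP (%) = (Cp/Cb)·(1−H)·100.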

[13] = Volume of distribution in Wistar rat at 4 ug/kg, iv; format: ADME, organism-based; conditions: in vivo, 0.004 mg/kg, read-out: Vss; method in brief: as §1
[14] = target: T2, Metabotropic glutamate receptor 5; experiment: Binding affinity at mGluR5 in rat brain membrane; format: cell membranes
Method in brief: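 Rat whole-brain membranes in Na-HEPES buffer (110 mM NaCl, 1.2 mM MgCl2, 5 mM KCl, 2.5 mM CaCl2), pH 8.0. Competition against fixed 1.5 nM [3H]ABP688, equilibrated 60 min at 37 °C, then filtered on glass-fibre and counted by liquid scintillation, in triplicate. Ki derived by Cheng–Prusoff from non-linear curve fits.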

Brain [15] = experiment: Drug level in Wistar rat brain at 4 ug/kg, iv after 5 mins; format: ADME, organism-based; conditions: in vivo, 0.004 mg/kg; method in brief: as §1
Plasma [16] = experiment: Drug distribution in rat plasma; format: ADME, cell-free; method in brief: as §3
[17] = Protein binding in rat plasma as percentage unbound; format: ADME, cell-free
Method in brief: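 Rat or human plasma spiked with [3H]ABP688 (50–500,000 pg/mL) and ultrafiltered at 37 °C through a 30 kDa cut-off device. Radioactivity in ultrafiltrate (Cu) and in sample before filtration (Cp) counted by liquid scintillation; fu (%) = Cu/Cp·100.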

T1 sequence (P41594 whole entry): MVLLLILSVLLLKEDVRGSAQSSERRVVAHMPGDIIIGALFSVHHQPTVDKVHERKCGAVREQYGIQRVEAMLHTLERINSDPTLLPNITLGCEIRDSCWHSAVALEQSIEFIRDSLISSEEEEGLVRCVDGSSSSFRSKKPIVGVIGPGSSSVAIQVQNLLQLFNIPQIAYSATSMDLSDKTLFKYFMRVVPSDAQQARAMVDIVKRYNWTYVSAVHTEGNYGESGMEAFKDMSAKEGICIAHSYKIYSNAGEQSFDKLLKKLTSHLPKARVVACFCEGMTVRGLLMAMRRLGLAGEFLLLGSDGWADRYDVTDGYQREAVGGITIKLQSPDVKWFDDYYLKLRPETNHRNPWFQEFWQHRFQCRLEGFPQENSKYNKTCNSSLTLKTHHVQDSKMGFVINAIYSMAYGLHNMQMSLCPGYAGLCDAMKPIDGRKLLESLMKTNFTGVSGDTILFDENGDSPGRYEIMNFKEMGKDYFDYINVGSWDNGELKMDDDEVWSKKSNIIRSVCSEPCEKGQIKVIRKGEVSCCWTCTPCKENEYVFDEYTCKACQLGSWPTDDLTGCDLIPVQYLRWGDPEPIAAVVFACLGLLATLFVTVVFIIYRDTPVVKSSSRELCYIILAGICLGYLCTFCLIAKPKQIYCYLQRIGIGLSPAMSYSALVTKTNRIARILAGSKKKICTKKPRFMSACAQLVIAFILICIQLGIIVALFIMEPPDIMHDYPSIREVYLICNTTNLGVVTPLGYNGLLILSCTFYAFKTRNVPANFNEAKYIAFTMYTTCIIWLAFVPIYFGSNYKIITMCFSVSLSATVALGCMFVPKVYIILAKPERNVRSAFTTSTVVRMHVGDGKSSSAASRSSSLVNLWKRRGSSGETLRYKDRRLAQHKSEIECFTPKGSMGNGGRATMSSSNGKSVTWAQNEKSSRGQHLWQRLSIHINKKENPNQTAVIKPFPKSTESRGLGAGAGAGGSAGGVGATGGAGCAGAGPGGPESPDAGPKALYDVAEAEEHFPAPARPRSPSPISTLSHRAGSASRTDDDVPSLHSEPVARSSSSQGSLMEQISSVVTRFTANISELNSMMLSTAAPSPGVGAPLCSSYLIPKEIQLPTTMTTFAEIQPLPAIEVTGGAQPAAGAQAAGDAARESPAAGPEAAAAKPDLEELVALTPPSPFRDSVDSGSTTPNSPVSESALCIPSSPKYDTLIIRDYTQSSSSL

## CO/N=C1/C=C(C#Cc2cccc(C)n2)CCC1
[1]
  IC50: 2.4 nM
[2]
  Activity: inactive
[3]
  IC50: 7 nM
  Ki: 3.5 nM
[4]
  Ki: 1.7 nM
[5]
  Activity: inactive
[6]
  IC50: 2.3 nM
[7]
  Ki: 1.8 nM

## COc1cccc(C#Cc2cccc(C)n2)c1 [M-MPEP]
[7]
  Ki: 11 nM

## [3H]C([3H])([3H])O/N=C1/C=C(C#Cc2cccc(C)n2)CCC1
Rattus norvegicus
  Drug uptake: 21 %ID
[8]
  Kp: 20
[9]
  microsomal CLint: 150 µL/min/mg
[10]
  microsomal CLint: 150 µL/min/mg
Brain [11]
  Drug uptake: 0.8 %ID
Plasma [12]
  Activity: 92%
[13]
  Vd: 11 L/kg
[14]
  Kd: 2.3 nM
Brain [15]
  Activity: 21 pmol/g
Plasma [16]
  Activity: 76%
[17]
  fraction unbound: 0.068

## CCOC(=O)[C@]12CC1/C(=N\O)c1ccccc1O2 (some centres not stated) [CPCCOET]
[4]
  Ki: > 100000 nM
[7]
  Ki: > 10000 nM
